We go through 18 compounds from PubChem BioAssay AID602148 (NMMLSC, 2011).

The experiment relates to U937 deltaST FPR, LDV-FITC VLA-4 binding, flow cytometry. Nature of the experiment: decrease of VLA-4 ligand affinity after FPR stimulation, mechanism study for Ras-related GTPase inhibitor project, U937 deltaST FPR cells, flow cytometry (AID 602148). Conditions: at 50 µM; active compounds read high. An outline of the steps:
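system = U937 cells with non-desensitizing deltaST formyl peptide receptors | incubation = 1024 s reading at 37 °C | technique = flow cytometry, mean channel fluorescence of bound LDV-FITC | read-out basis = graded drop in LDV-FITC binding (0-2) | controls = unlabeled LDV excess as nonspecific control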
On the technique in general: A flow cytometer gives signals particle by particle.

Calls of active or inactive are those of the source.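 The calls were made as follows: active = a drop over time in fluorescent ligand binding to the VLA-4 integrin, graded weak or strong, level 1 or 2; inactive = no binding drop, level 0.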

For the compound `CC1(C)Cc2c(sc(NC(=S)NC(=O)c3ccccc3F)c2C(=O)O)CO1`, the VLA-4 affinity decrease level (0-2) is 0 (inactive).
With `CC1(C)Cc2c(sc(NC(=S)NC(=O)c3ccc(Br)cc3)c2C(=O)O)CO1` the figure was 2; with `CC(C)(C)C1Cc2c(sc(NC(=S)NC(=O)c3ccccc3)c2C(=O)O)CO1` (stereo not drawn), 0 (inactive).
With `Cc1ccc(C(=O)NC(=S)Nc2sc3c(c2C(=O)O)CC(C)(C)OC3)cc1` the figure was 0 (inactive); with `O=C(NC(=S)Nc1sc2c(c1C(=O)O)CC1(CCCC1)OC2)c1ccccc1`, 0 (inactive).
For `CC1(C)Cc2c(sc(NC(=S)NC(=O)c3ccco3)c2C(=O)O)CO1` the value was 0 (inactive).
Regarding `CC1(C)Cc2c(sc(NC(=S)NC(=O)c3cccs3)c2C(=O)O)CO1`, the VLA-4 affinity decrease level (0-2) is 0 (inactive).
For `CC1(C)Cc2c(sc(NC(=S)NC(=O)c3cccc(Br)c3)c2C(=O)O)CO1` the value was 2.
For the compound `CC1(C)Cc2c(sc(NC(=S)NC(=O)c3ccccc3Br)c2C(=O)O)CO1`, the VLA-4 affinity decrease level (0-2) was 2.
For `CC1(C)Cc2c(sc(NC(=S)NC(=O)c3cccc(F)c3)c2C(=O)O)CO1` the value was 1; for `Cc1cccc(C(=O)NC(=S)Nc2sc3c(c2C(=O)O)CC(C)(C)OC3)c1`, 0 (inactive); for `COc1cccc(C(=O)NC(=S)Nc2sc3c(c2C(=O)O)CC(C)(C)OC3)c1`, 2.
Take `CC1(C)Cc2c(sc(NC(=S)NC(=O)c3ccc(F)cc3)c2C(=O)O)CO1`: the VLA-4 affinity decrease level (0-2) is 0 (inactive).
For `Cc1ccccc1C(=O)NC(=S)Nc1sc2c(c1C(=O)O)CC(C)(C)OC2` the value was 0 (inactive).
`CC1(C)Cc2c(sc(NC(=S)NC(=O)C3CCCCC3)c2C(=O)O)CO1`: the VLA-4 affinity decrease level (0-2) is 1.
With `CCC1(C)Cc2c(sc(NC(=S)NC(=O)c3ccccc3)c2C(=O)O)CO1` (stereo not drawn) the figure was 0 (inactive).
As for `COc1ccccc1C(=O)NC(=S)Nc1sc2c(c1C(=O)O)CC(C)(C)OC2`, the VLA-4 affinity decrease level (0-2) was 1.
For `COc1ccc(C(=O)NC(=S)Nc2sc3c(c2C(=O)O)CC(C)(C)OC3)cc1` the value was 1.
